# CHRM4 PAM = potentiates acetylcholine response at human M4 receptor; CHO-K1 hM4/Gqi5, Fluo-8 calcium fluorescence, ACh EC20; 0% = ACh EC20, 100% = maximal ACh; 0.4% of 360,000 active; activation, % at 3 µM; AID 624126;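 active = activation above its plate's cutoff, the mean activation of sample wells plus 3 SD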
# Target sequence (P08173 whole entry, looked up): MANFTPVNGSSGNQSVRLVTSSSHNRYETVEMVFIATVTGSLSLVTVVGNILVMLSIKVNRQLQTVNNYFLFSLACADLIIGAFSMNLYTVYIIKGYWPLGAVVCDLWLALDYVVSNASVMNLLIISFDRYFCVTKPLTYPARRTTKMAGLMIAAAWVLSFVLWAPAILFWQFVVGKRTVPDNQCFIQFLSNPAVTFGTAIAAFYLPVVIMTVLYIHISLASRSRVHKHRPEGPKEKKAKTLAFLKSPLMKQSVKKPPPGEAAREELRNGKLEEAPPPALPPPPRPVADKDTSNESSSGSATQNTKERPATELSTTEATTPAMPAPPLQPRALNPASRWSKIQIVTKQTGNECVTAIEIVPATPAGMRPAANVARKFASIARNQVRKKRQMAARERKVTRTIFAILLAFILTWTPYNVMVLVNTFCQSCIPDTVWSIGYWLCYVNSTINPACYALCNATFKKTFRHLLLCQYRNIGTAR
# M4 ag = agonists of human muscarinic M4 receptor (CHRM4); P08173; CHO-K1 hM4/Gqi5, Fluo-8 calcium fluorescence; vehicle 0%, full acetylcholine response 100%; activation, % at 3 µM; 0.14% of 360,000 active; AID 624127;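 active = activation above the run mean over all test wells plus 3 SD, cut at about 32% in these data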;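 also: peak over basal fluorescence ratio per well then scaled between controls; 0% = DMSO wells and 100% = acetylcholine at EC100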
# M5 antag = CHRM5 antagonism in calcium assay; P08912; CHO-hM5 cells, Fluo-8 calcium fluorescence, ACh EC80; inhibition, % at 3 µM; 0.59% of 360,000 active; AID 624040;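 active = inhibition above a per-plate cutoff, the mean of that plate's test compounds plus 3 SD, cut at about 27% in these data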;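 also: 0% = acetylcholine EC80 with DMSO and 100% = DMSO without agonist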
# M5 PAM = CHRM5 positive allosteric modulation; 0.3% of 360,000 active; activation, % at 3 µM; AID 624038; CHO-K1 hM5, Fluo-8 calcium, ACh EC20 PAM; 0% = ACh EC20, 100% = ACh EC100; P08912;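 active = activation above the run cutoff, the mean activation of all test compounds plus 3 SD, cut at about 18% in these data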
#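 System: CHO-K1 cell line with stable human muscarinic M5 receptor expression | Also added: EC20 acetylcholine as agonist stimulus | Compound: One concentration, 3 µM final (nominal) | Timing: Fluo-8 loading 80 min at 37 °C plus 30 min room temperature | Measured by: Fluo-8 calcium dye fluorescence, kinetic read | Read-out basis: % activation, ACh-normalized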
# M5 ag = CHRM5 agonism in calcium assay. CHO-K1 hM5 cells, Fluo-8 calcium fluorescence; 0% DMSO wells, 100% maximal acetylcholine response. activation, % at 3 µM. 0.19% of 360,000 active;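 active = activation above the run's mean over test compounds plus 3 SD, cut at about 23% in these data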;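 also: signal is peak over basal fluorescence ratio across the kinetic read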
# M4 antag = antagonists of human muscarinic M4 receptor (CHRM4) | P08173 | CHO-hM4 cells, ACh EC80, Fluo-8 calcium fluorescence | inhibition, % at 3 µM | 0.73% of 360,000 active | AID 624125;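 active = inhibition above its plate's cutoff, the mean inhibition of sample wells plus 3 SD, cut at about 27% in these data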;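 also: 0% = acetylcholine EC80 with DMSO and 100% = DMSO without agonist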
# Active calls of the source: *; ! = not active in a repeat. Only some compounds are listed: those with a hit (about 1.8% of all), similar ones and a draw of the others.
SMILES,CHRM4 PAM,M4 ag,M5 antag,M5 PAM,M5 ag,M4 antag
OC(CCN1CCCCC1)c1ccc(-c2ccccc2)cc1 (stereo unspecified),-13,3,7,-2,-5,14
O=C(NCCCNC(=O)c1cnccn1)c1ccc(Cl)c(Cl)c1,-14,-3,27,-9,-1,60*
O=C1c2cccc3c(N4CCCCC4)ccc(c23)C(=O)N1c1ccccc1O,-17,39*,35*,-20,28*,35*
CCOC(=O)/C(=C/c1ccc(OC(=O)c2ccccc2)cc1)C(C)=O,21*,1,-5,6,-1,-1
CC(C)n1nc(C(=O)NNC(=O)c2ccncc2)c2ccccc2c1=O,23*,-2,0,1,4,-8
C(=C\c1ccco1)/C1=NN(c2ccccc2)C(c2ccco2)C1 (stereo unspecified),-6,3,15,-4,5,16
COc1ccc2c(C#CCCO)c(-c3ccc(S(C)(=O)=O)cc3)sc2c1,-13,27,18,-18,-6,32*
Cc1ccccc1N1CCN(CCCN2C(=O)CC(=C(c3ccccc3)c3ccccc3)C2=O)CC1,-17,-3,-1,-14,-9,38*
CC(C)NC(=O)/C(=C/c1cn(-c2ccccc2)nc1-c1cccc([N+](=O)[O-])c1)NC(=O)c1ccccc1,-2,11,10,-11,3,32*
CCCSc1nc(C)c(CC(=O)O)c(=O)[nH]1,28*,0,-5,10,1,2
COC(=O)c1ccc(/C=C(\C#N)c2nc3ccccc3s2)cc1,2,6,-6,1,4,-2
CN(C(=O)COC(=O)c1ccc2c(=O)n3c(nc2c1)CCC3)c1ccccc1,0,2,8,2,-1,-8
CC(=O)Nc1sc(C)c(C)c1C(=O)OCC(=O)N(CC(C)C)C1CCS(=O)(=O)C1 (stereo unspecified),23*,2,3,4,2,-9
Cc1ccsc1C(=O)NCC(C)(C)N1CCOCC1,5,0,-10,22*,-8,1
O=C(O)c1cc(C(=O)O)cc(N2C(=O)CSC2=S)c1,17*,1,-8,13,-6,5
CCN(c1ccccc1)S(=O)(=O)c1ccc(C(=O)Nc2cc(C)ccn2)cc1,-5,6,10,-8,-3,2
CC(=O)Nc1c(I)c(NC(C)=O)c(I)c(C(=O)O)c1I,-5,0,-8,3,63*!,-2
Cn1cccc1C(=O)NCC(c1ccco1)N1CCCCC1 (stereo unspecified),4,1,-1,6,-9,3
CCNC(=O)C1(C)CCN(C(=O)c2ccc(C)c(F)c2)C1 (stereo unspecified),6,1,10,-3,1,3
Cn1c(C(=O)NC2CC2)cc2c(=O)n(C)c3ccccc3c21,31*,25,1,-4,1,5
C[N+](C)(C)CC/C=C1/c2ccccc2CSc2ccccc21,-18,0,99*,-26,-12,96*
CCN(C1CCS(=O)(=O)C1)S(=O)(=O)c1ccc(OC)c(OC)c1 (stereo unspecified),23*,1,6,0,2,-8
CCNC(=S)NC1CC2CCC(C1)N2Cc1ccccc1 (stereo unspecified),-7,0,11,-8,-6,5
Cc1ccccc1C(=O)Nc1ccccc1C(=O)N/N=C\c1ccco1,31*,2,-8,-3,0,-17
CCSc1nc2cc(S(=O)(=O)N3CCOCC3)ccc2o1,0,1,6,5,-2,0
SMILES,CHRM4 PAM,M4 ag,M5 antag,M5 PAM,M5 ag,M4 antag
c1ccc(CCNc2ncnc3ccccc23)cc1,-6,14,30*,-16,6,22
COc1ccccc1N1C(=O)c2cccc3c(N(C)CCO)ccc(c23)C1=O,-3,9,8,-3,24*,2
CCc1ccc(CNC(=O)c2ccc3c(c2)NC(=O)C(N2CCOCC2)S3)cc1 (stereo unspecified),5,6,-10,13,2,0
Cc1ccc(NC(=O)CN(CCc2ccccc2)S(C)(=O)=O)cc1,0,2,-14,-2,6,1
NS(=O)(=O)c1ccc(Nc2nc(-c3cccc([N+](=O)[O-])c3)cs2)cc1,-16,6,8,-13,10,0
COC(=O)c1sccc1NC(=O)CNC(=O)c1ccccc1,1,10,-2,1,6,-6
CC1CCN(CCCCOc2ccc(C(=O)c3ccccc3)cc2)CC1,-17,3,3,-12,-11,42*
COc1ccc(-n2c(SCC(=O)N(C)C3CCS(=O)(=O)C3)nc3ccc(O)cc3c2=O)cc1OC (stereo unspecified),-1,1,29*,-8,-2,0
COc1cccc(C2Nc3ccc4ccccc4c3C3=C2C(=O)CC(C)(C)C3)c1OCC(=O)O (stereo unspecified),5,1,0,4,0,2
COC(=O)/C=C1\OCc2c(F)cccc21,4,0,-5,3,3,0
O=C(CN1CCCCCC1)NN(Cc1ccccc1)c1ccccc1,-49,0,12,-26,-19,29*
Cc1ccc(-c2nc3sc(C(N)=O)c(N)c3c3c2CCCC3)cc1,-18,-2,10,-12,0,99*
COc1cccc(/C=C/C(=O)OCC(=O)Nc2ccc3c(c2)OCCO3)c1,11,1,7,-5,1,-9
c1ccc(-c2cncnc2)cc1,4,2,-9,20*,7,8
O=C(c1ccc(F)cc1)N1CCCC(C(=O)N2CCc3ccccc3C2)C1 (stereo unspecified),-13,1,0,-5,-1,-6
O=C(/C=C\c1cn(-c2ccccc2)nc1-c1ccc2c(c1)OCCO2)N1CCOCC1,-4,5,3,-2,7,1

# Source: PubChem (The Scripps Research Institute Molecular Screening Center)
